From PubChem BioAssay
The sample as a whole holds a higher share of hits than the screen did.
S1P4 antagonist – blocks the human S1P4 receptor; S1P4-expressing cells, antagonist mode, reporter read-out; AID 1510; O95977; inhibition, % at 4.98 µM; hit rate 0.26% among 220,000; in the data active = inhibition above about 29%;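 note: 0% = wells stimulated with agonist and 100% = vehicle wells without agonist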
Target sequence (O95977 whole entry, looked up): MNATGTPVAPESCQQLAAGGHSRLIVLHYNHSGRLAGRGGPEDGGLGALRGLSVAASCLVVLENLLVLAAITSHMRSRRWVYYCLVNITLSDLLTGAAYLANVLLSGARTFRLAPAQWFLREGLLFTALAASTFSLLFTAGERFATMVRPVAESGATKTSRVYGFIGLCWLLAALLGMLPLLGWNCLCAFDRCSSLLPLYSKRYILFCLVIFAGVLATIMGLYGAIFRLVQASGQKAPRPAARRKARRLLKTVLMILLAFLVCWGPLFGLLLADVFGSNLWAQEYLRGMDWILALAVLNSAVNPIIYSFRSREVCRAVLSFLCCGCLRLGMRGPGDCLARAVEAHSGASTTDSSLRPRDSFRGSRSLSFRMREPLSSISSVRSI
L major viab – inhibitors of Leishmania major promastigote growth; Leishmania major promastigotes, resazurin fluorescence viability; inhibition, % at 10 µM; hit rate 9% among 200,000; AID 1063; in the data active = inhibition above about 50%;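 note: promastigotes grown with compound for 44 hours at 28 °C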
S1P4 agonist – activates the human S1P4 receptor. S1P4-expressing cell line, agonist reporter assay. activation, % at 4.98 µM. hit rate 0.35% among 220,000; in the data active = activation above about 11%;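 note: 0% = DMSO vehicle and 100% = reference agonist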
S1P3 antag – S1P3 (human) receptor antagonism; hit rate 0.27% among 170,000; inhibition, % at 4.98 µM; Q99500; CHO S1P3 NFAT-BLA reporter, FRET fluorescence, antagonist mode;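 active = inhibition above the plate cutoff, the mean inhibition of test wells on that plate plus 3 SD, cut at about 28% in these data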;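 note: cells challenged with S1P at its EC80 of 0.8 µM; blue over green emission ratio from cleaved BLA substrate after 4 h stimulation; 0% = S1P-stimulated wells and 100% = unstimulated DMSO-only wells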
MDM2 E3 inh – Mdm2 E3 ligase (human) inhibition | signal enhancement, % at 5 µM | Q00987 | hit rate 0.11% among 210,000 | AID 1230 | cell-based MDM2 ubiquitination luciferase reporter, 2 h; 0 = plate control, 100 = twice control, blank-subtracted;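 active = signal enhancement of 30% or more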;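 note: luminescence tracks abundance of the self-degrading MDM2-luciferase fusion protein; higher signal means inhibition of MDM2 E3 ligase activity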
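Material: Stable MDM2–luciferase fusion reporter cells | Amount: 2000 cells seeded into each well | Dosing: One concentration, 5 µM, with 0.2% DMSO | Incubation: 4 h cell settling then 2 h compound exposure, 37 °C | Measured by: Luciferase luminescence | Read-out basis: % enhancement relative to plate controls after blank subtraction | Benchmarks: Control and blank well means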
* = called active by the depositor.

`CCNCc1cc(OCC)c(OCC(=O)NCCc2ccccc2)cc1Cl` gave S1P4 antagonist -3, L major viab 99*, S1P4 agonist 1 and MDM2 E3 inh -20.
For Cn1c(/C(C#N)=C/c2cccc(O)c2)nc2ccccc21 the results were S1P4 antagonist -13, L major viab 89*, S1P4 agonist 0, S1P3 antag -3 and MDM2 E3 inh -26.
For NNC(=O)c1cnn(-c2ccccc2)c1-n1cccc1 the results were S1P4 antagonist 11, L major viab -3, S1P4 agonist 0, S1P3 antag 10 and MDM2 E3 inh 3.
NC(=O)c1ccccc1N/C=C/C(=O)c1ccc(Cl)cc1Cl was read as S1P4 antagonist -23, L major viab 86*, S1P4 agonist 0 and MDM2 E3 inh -41.
Cc1cc(C)nc(NC(N)=NCCc2c[nH]c3ccccc23)n1 was read as S1P4 antagonist -12, L major viab 78*, S1P4 agonist 0, S1P3 antag -5 and MDM2 E3 inh -33.
Screening CCOc1ccccc1N1CCN(C(=O)c2csc(C)c2CC)CC1 returned S1P4 antagonist -7, L major viab 0, S1P4 agonist -1, S1P3 antag -6 and MDM2 E3 inh -10.
`CC1CCN(c2ccc(/C=C(\C#N)c3nn(-c4ccccc4)c(N)c3C#N)cc2[N+](=O)[O-])CC1` gave S1P4 antagonist -11, L major viab 95*, S1P4 agonist 1, S1P3 antag -2 and MDM2 E3 inh -1.
COc1cccc(/C=C/C(=O)N2CCN(S(=O)(=O)c3ccccc3)CC2)c1OC was read as S1P4 antagonist -4, S1P4 agonist 0 and S1P3 antag 8.
CCCN(Cc1ccccc1)C(=S)Nc1ccc(F)cc1 was read as S1P4 antagonist 9, L major viab 1, S1P4 agonist 0, S1P3 antag 16 and MDM2 E3 inh -5.
`CCN(c1ccc(NC(=O)COC(=O)c2ccc(S(=O)(=O)N3CCCC3)cc2)cc1)C(C)C` gave S1P4 antagonist 5, L major viab -4, S1P4 agonist -4 and MDM2 E3 inh -18.
For O=[N+]([O-])c1ccc(Cl)cc1NCCCN1CCOCC1 the results were S1P4 antagonist -10, L major viab 59*, S1P4 agonist 1, S1P3 antag -14 and MDM2 E3 inh -7.
`CC1CC(N(C(=O)c2ccc(Cl)cc2)c2ccccc2)c2ccccc2N1C(=O)c1ccco1` (stereo unspecified) gave S1P4 antagonist 3, L major viab 57*, S1P4 agonist 1 and MDM2 E3 inh -19.
`COc1ccc(CNC(=O)c2ccc(NS(=O)(=O)c3c(C)noc3C)cc2)cc1` gave S1P4 antagonist 0, L major viab 0, S1P4 agonist -2, S1P3 antag 14 and MDM2 E3 inh -31.
O=C(Nc1nnc(-c2ccccc2)o1)c1cc(Cl)sc1Cl was read as S1P4 antagonist -30, L major viab 2, S1P4 agonist 1, S1P3 antag -1 and MDM2 E3 inh -3.
For Cc1nc2ccccn2c1C(=O)/C=C/c1cccc([N+](=O)[O-])c1 the results were S1P4 antagonist 3, L major viab 98*, S1P4 agonist 5, S1P3 antag -21 and MDM2 E3 inh -4.
`COc1ccc(/C=N/OCC(=O)NC(c2ccccc2)c2ccccc2)cc1OC` gave S1P4 antagonist -21, L major viab 100*, S1P4 agonist 1, S1P3 antag 7 and MDM2 E3 inh -33.
`Cc1cccc(NC(=O)[C@H](Cc2ccccc2)NC(=O)OCc2ccccc2)c1` gave S1P4 antagonist -16, L major viab 71*, S1P4 agonist 0, S1P3 antag 5 and MDM2 E3 inh -12.
Cc1ccc(/C=N/Nc2cc(C)nc(NCc3ccccc3)n2)cc1 was read as S1P4 antagonist -5, S1P4 agonist 0, S1P3 antag 17 and MDM2 E3 inh -12.
For Cc1ccc(O)c(C(=O)c2cnc3c(c2)CN(C)C(=O)N3)c1 the results were S1P4 antagonist -17, L major viab 47, S1P4 agonist 1 and MDM2 E3 inh -7.
Screening Cn1c(N=Nc2ccccc2)nc2ccccc21 returned S1P4 antagonist -10, L major viab 53*, S1P4 agonist -1 and S1P3 antag 1.
CCNC(=S)/N=C(\N)Nc1nc(C)c2cc(C)ccc2n1 was read as S1P4 antagonist -8, L major viab 81*, S1P4 agonist -2, S1P3 antag 0 and MDM2 E3 inh -9.
Screening CCCC(C(=O)NC1CCCC1)N(Cc1ccc2c(c1)OCO2)C(=O)c1snc(C(N)=O)c1N (stereo unspecified) returned S1P4 antagonist 10, L major viab 54*, S1P4 agonist 2 and MDM2 E3 inh -9.
For C=CCOC(=O)C1=C[C@H](C2CC2)[C@@H](CCCO)[C@H](OCC)O1 the results were S1P4 antagonist 11, L major viab -9, S1P4 agonist 0 and S1P3 antag 1.
Screening COc1cccc(CC2(CO)CCCN(Cc3c(C)cc(C)cc3-n3cccn3)C2)c1 (stereo unspecified) returned S1P4 antagonist 18, L major viab 34, S1P4 agonist 2, S1P3 antag 6 and MDM2 E3 inh -16.
For COc1ccc(C(=O)/C=C/c2ccc(OC(=O)c3cc(OC)c(OC)c(OC)c3)cc2)cc1 the results were S1P4 antagonist -4, L major viab 65*, S1P4 agonist -1, S1P3 antag -13 and MDM2 E3 inh -30.
For O=C(Nc1ccccc1Cl)c1cccs1 the results were S1P4 antagonist 5, L major viab -5, S1P4 agonist 1, S1P3 antag -6 and MDM2 E3 inh -14.
Screening COc1ccc([N+](=O)[O-])cc1N(CC(O)CN(C)C)S(=O)(=O)c1ccc(C)cc1 (stereo unspecified) returned S1P4 antagonist -6, L major viab -5, S1P4 agonist 1, S1P3 antag -4 and MDM2 E3 inh -1.
Screening CCCOC(=O)Nc1cc(OC)ccc1[N+](=O)[O-] returned S1P4 antagonist 13, L major viab 1, S1P4 agonist 0, S1P3 antag -19 and MDM2 E3 inh -16.
CC(C)c1ccccc1NC(=O)Cn1c(/C=C/c2ccccc2)nc2ccccc21 was read as S1P4 antagonist -5, S1P4 agonist 0 and S1P3 antag 4.
Screening CCN1CCN(c2cc(C)c3cc(NC(=S)N4CCCC4)ccc3n2)CC1 returned S1P4 antagonist -4, L major viab 5, S1P4 agonist 0, S1P3 antag -22 and MDM2 E3 inh 2.
COc1ccc(NC(=S)N(CCc2c(C)[nH]c3ccc(C)cc23)Cc2ccco2)cc1 was read as S1P4 antagonist 5, L major viab 31, S1P4 agonist 1 and S1P3 antag 7.
O=C(Nc1ccc(Cl)c([N+](=O)[O-])c1)c1ccc(NCCCN2CCOCC2)c([N+](=O)[O-])c1 was read as S1P4 antagonist -14, L major viab 45, S1P4 agonist 2 and MDM2 E3 inh 7.
`COC(=O)c1ccc(Cn2nnc3ccccc32)cc1` gave S1P4 antagonist -2, S1P4 agonist -1, S1P3 antag 5 and MDM2 E3 inh -8.
For Cc1nc(NC(=O)/C=C/c2ccccc2)n[nH]1 the results were S1P4 antagonist 0, L major viab 30, S1P4 agonist 1, S1P3 antag 2 and MDM2 E3 inh 39*.
